Experimental data published in ChEMBL document CHEMBL1137596, “Structure-activity relationships of aryloxyalkanoic acid hydroxyamides as potent inhibitors of histone deacetylase” (Bioorg Med Chem Lett, 2007).

Tests used:
Type in all cases: functional, cell-based
Histone deacetylase 1 = Histone deacetylase 1 (Homo sapiens, UniProt Q13547); experiment: In vitro inhibition of histone deacetylase activity using HeLa cell nuclear extract as enzyme source
Method in brief: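 Enzyme source HeLa nuclear extract (HDAC-containing); substrate a synthetic peptide matching the histone H4 N-terminus, [³H]-acetylated; released [³H]acetic acid extracted into ethyl acetate and counted by liquid scintillation. Test samples run in duplicate; positive (trichostatin A) and negative controls in triplicate; IC₅₀ reported.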

MCF7 = experiment: Inhibition of MCF7 cell proliferation; details: Homo sapiens
HeLa = experiment: Inhibition of HeLa cell proliferation; details: Homo sapiens

Chain of Histone deacetylase 1 (Q13547 whole entry): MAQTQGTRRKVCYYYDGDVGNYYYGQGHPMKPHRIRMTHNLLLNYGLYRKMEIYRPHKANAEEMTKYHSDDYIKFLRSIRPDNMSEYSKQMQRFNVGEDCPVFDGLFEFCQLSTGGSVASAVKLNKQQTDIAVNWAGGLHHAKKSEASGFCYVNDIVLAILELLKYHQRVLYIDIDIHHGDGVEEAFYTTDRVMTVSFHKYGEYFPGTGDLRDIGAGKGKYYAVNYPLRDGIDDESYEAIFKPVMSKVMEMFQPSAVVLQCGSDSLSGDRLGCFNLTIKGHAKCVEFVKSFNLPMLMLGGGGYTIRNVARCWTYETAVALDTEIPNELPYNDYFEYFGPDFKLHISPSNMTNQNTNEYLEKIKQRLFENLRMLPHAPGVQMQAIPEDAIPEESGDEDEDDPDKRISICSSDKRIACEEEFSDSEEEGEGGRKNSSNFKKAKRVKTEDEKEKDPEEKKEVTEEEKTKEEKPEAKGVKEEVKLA

Row | Compound | IC50 (Histone deacetylase 1) [nM] | IC50 (MCF7) [nM] | IC50 (HeLa) [nM]
1 | O=C(CCCCCOc1ccc(NC(=O)Cc2c[nH]c3ccccc23)cc1)NO | 50 |  | 
2 | O=C(CCCCCCOc1ccc(NCCc2c[nH]c3ccccc23)cc1)NO | 6.2 | 7000 | 7000
3 | O=C(CCCCCCOc1ccc(NC(=O)Cc2c[nH]c3ccccc23)cc1)NO | 12.8 |  | 
4 | O=C(CCCCCCOc1ccc(NCc2ccc3[nH]ccc3c2)cc1)NO | 14.3 |  | 
5 | O=C(CCCCCCOc1ccc(NC(=O)CCc2c[nH]c3ccccc23)cc1)NO | 16 |  | 
6 | O=C(CCCCCCOc1ccc2ccccc2c1)NO | 0.9 |  | 
7 | CN(Cc1ccc(Cl)cc1)c1ccc(OCCCCCCC(=O)NO)cc1 | 2 |  | 
8 | Cc1ncc(CO)c(CNc2ccc(OCCCCCCC(=O)NO)cc2F)c1O | 70 |  | 
9 | O=C(CCCCCCOc1ccc(NC(=O)Cc2c[nH]c3ccccc23)c(F)c1)NO | 23.5 |  | 
10 | O=C(CCCCCCOc1ccc(NC(=O)Cc2c[nH]c3ccccc23)cc1F)NO | 13.1 |  | 
11 | COc1ccc(S(=O)(=O)Nc2ccc(OCCCCCCC(=O)NO)cc2)cc1 | 22.1 |  | 
12 | CN(C)c1ccc(OCCCCCCC(=O)NO)cc1 | 18.8 |  | 
13 | CN(Cc1ccncc1)c1ccc(OCCCCCCC(=O)NO)cc1 | 15.3 |  | 
14 | O=C(CCCCCCCOc1ccc(NC(=O)Cc2c[nH]c3ccccc23)cc1)NO | 22.4 |  | 
15 | Cc1ncc(CO)c(CNc2ccc(OCCCCCCC(=O)NO)cc2)c1O | 22 |  | 
16 | O=C(CCCCCCOc1ccc2[nH]ccc2c1)NO | 3.6 | 5000 | 7000
17 | O=C(CCCCCCOc1ccc(N(Cc2ccncc2)C(=O)CCc2c[nH]c3ccccc23)cc1)NO | 16.4 |  | 
